Test results from ChEMBL document CHEMBL4014329, “Selective Inhibition of Escherichia coli RNA and DNA Topoisomerase I by Hoechst 33258 Derived Mono- and Bisbenzimidazoles” (J Med Chem, 2017).
In brackets after ≈: the same amount, converted by molar mass. Activity calls are given as the source filed them. The rule behind the calls is not given here.

Tests used:
Citrobacter freundii = assay: Antibacterial activity against Citrobacter freundii 4747CFAA after 24 hrs by microbroth dilution method; format: functional
How it was run: (§1)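 Microbroth dilution per CLSI guidelines. Organisms grown in Mueller−Hinton broth at 37 °C with shaking to log phase, pelleted, resuspended in 0.85% saline to OD625 0.1. Final inoculum 5 × 10^5 CFU/mL; triplicate; 24 h at 37 °C. OD625 read; MIC = lowest concentration completely inhibiting growth versus untreated controls.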

Shigella flexneri = assay: Antibacterial activity against Shigella flexneri 2457NR517 after 24 hrs by microbroth dilution method; format: functional; conditions: 2457NR517, 24 h
How it was run: (§2)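 Mueller-Hinton broth cultures grown at 37 °C with shaking to log phase, pelleted, resuspended in 0.85% saline to OD625 0.1. Broth microdilution per CLSI guidelines, final inoculum 5 × 10^5 CFU/mL, in triplicate, 24 h at 37 °C. Growth read as OD625. MIC is the lowest concentration giving complete growth inhibition versus untreated controls.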

Escherichia coli [1] = assay: Antibacterial activity against Escherichia coli ATCC 25922 after 24 hrs by microbroth dilution method; format: functional; conditions: ATCC 25922, 24 h; how it was run: as §1
Staphylococcus aureus [2] = assay: Antibacterial activity against methicillin-resistant Staphylococcus aureus 33591 after 24 hrs by microbroth dilution method; format: functional; conditions: Staphylococcus aureus, 33591, 24 h; how it was run: as §2
Escherichia coli [3] = assay: Inhibition of Escherichia coli RNA topoisomerase-1 using circular RNA as substrate 10 uM after 1.5 hrs by SDS-PAGE analysis
How it was run: (§3)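 10 nM E. coli topoisomerase I premixed with reaction buffer and inhibitor diluted in DMSO, then circular RNA substrate added; 1.5 h incubation. Stopped with proteinase K/SDS/EDTA buffer. Trefoil RNA knot product separated from circular substrate on 15% TBE−urea gels and detected by phosphorimaging. DMSO-only control included.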

Escherichia coli [4] = assay: Inhibition of Escherichia coli DNA gyrase using relaxed plasmid pBAD-GFPuv as substrate after 30 mins by agarose gel electrophoresis
Staphylococcus aureus [5] = assay: Antibacterial activity against methicillin-resistant Staphylococcus aureus A960649 after 24 hrs by microbroth dilution method; format: functional; conditions: A960649, 24 h; how it was run: as §2
Enterococcus faecium = assay: Antibacterial activity against Enterococcus faecium BM4105RF after 24 hrs by microbroth dilution method; format: functional; how it was run: as §2
[6] = test system: Staphylococcus epidermidis; assay: Antibacterial activity against Staphylococcus epidermidis ATCC 12384 after 24 hrs by microbroth dilution method; format: functional; conditions: ATCC 12384, 24 h; how it was run: as §1
Acinetobacter baumannii = assay: Antibacterial activity against Acinetobacter baumannii ATCC 19606 after 24 hrs by microbroth dilution method; format: functional; conditions: ATCC 19606 = CIP 70.34 = JCM 6841, 24 h; how it was run: as §1
Klebsiella pneumoniae = assay: Antibacterial activity against Klebsiella pneumoniae NR15410 after 24 hrs by microbroth dilution method; format: functional; conditions: NR15410, 24 h; how it was run: as §1
Enterobacter cloacae = assay: Antibacterial activity against Enterobacter cloacae ATCC 13047 after 24 hrs by microbroth dilution method; format: functional; conditions: ATCC 13047, 24 h; how it was run: as §1
Pseudomonas aeruginosa = assay: Antibacterial activity against Pseudomonas aeruginosa ATCC 27853 after 24 hrs by microbroth dilution method; format: functional; conditions: ATCC 27853, 24 h; how it was run: as §1
DU-145 = assay: Cytotoxicity against human DU145 cells after 48 hrs by SRB assay; format: cell-based; conditions: for Activity: human, du-145, 48 h
How it was run: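 Cells cultured per ATCC protocols, seeded and grown 24 h (37 °C, 5% CO2), then treated in triplicate at final 20, 10, 5, 2.5, 1.25, 0.625 and 0.0625 μM for 48 h. Fixed with cold TCA (16% final, 4 °C, 1 h), stained with SRB in 1% acetic acid, dye solubilized in 10 mM Tris base, A560 read. IC50 derived; study in duplicate.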

[7] = Binding affinity to dA60.dT60 B-DNA duplex (unknown origin) assessed as change in melting temperature at 10 uM by UV-vis spectrophotometric analysis
How it was run: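 UV melting of dA60·dT60 at 1 μM/duplex with compound at 10 μM. Buffer 10 mM sodium cacodylate, 0.1 mM EDTA, 100 mM NaCl, pH 7.0; duplex pre-annealed from 95 °C. Compound stocks in DMSO diluted into buffer. Heating at 0.2 °C/min, monitored at 260 nm, points every 1.0 °C; Tm taken from derivatives.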

DNA topoisomerase 1 = biological target: T1, DNA topoisomerase 1 (Homo sapiens, UniProt P11387); assay: Inhibition of human DNA topoisomerase 1 using plasmid pBAD-GFPuv as substrate after 30 mins by agarose gel electrophoresis
T1 sequence (P11387 whole entry): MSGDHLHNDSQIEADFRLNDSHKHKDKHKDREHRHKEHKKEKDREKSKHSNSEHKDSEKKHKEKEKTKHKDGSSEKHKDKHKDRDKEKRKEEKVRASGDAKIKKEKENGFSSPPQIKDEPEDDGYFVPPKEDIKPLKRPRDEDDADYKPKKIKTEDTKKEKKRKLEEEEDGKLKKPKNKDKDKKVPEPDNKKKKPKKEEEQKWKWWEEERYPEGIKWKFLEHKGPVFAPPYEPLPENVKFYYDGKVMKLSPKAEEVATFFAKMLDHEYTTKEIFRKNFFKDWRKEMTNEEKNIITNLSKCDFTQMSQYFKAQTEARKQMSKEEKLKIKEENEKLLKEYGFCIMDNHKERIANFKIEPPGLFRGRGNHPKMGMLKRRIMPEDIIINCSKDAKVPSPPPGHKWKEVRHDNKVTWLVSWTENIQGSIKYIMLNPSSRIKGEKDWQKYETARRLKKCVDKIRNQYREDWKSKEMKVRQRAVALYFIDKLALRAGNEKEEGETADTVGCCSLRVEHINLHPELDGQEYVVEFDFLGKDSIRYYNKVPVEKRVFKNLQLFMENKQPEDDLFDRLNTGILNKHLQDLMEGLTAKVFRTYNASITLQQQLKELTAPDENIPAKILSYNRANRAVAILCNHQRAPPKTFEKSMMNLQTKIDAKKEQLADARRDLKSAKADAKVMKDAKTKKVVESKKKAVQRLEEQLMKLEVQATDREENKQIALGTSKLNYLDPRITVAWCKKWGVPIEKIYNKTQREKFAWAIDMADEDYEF

Staphylococcus aureus [8] = assay: Antibacterial activity against Staphylococcus aureus ATCC 33591 after 24 hrs by microbroth dilution method; format: functional; conditions: ATCC 33591, 24 h; how it was run: as §1
[9] = Binding affinity to dA60.dT60 B-DNA duplex (unknown origin) assessed as induction of biphasic transition at <5 uM by UV-vis spectrophotometric analysis
[10] = Inhibition of Escherichia coli DNA topoisomerase 1 using plasmid pBAD-GFPuv as substrate after 15 mins by agarose gel electrophoresis
How it was run: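 E. coli topoisomerase I at 6 nM relaxing 150 ng supercoiled pBAD-GFPuv. 15 min at 37 °C, phenol-stopped, 1% agarose gel, ethidium stain. IC50 is the concentration leaving 50% DNA supercoiled; three independent determinations.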

Escherichia coli [11] = assay: Antibacterial activity against Escherichia coli K-12 after 24 hrs by microbroth dilution method; format: functional; conditions: K-12, 24 h; how it was run: as §1
Staphylococcus aureus [12] = assay: Antibacterial activity against Staphylococcus aureus ATCC 29213 after 24 hrs by microbroth dilution method; format: functional; conditions: ATCC 29213, 24 h; how it was run: as §1
Enterococcus faecalis = assay: Antibacterial activity against Enterococcus faecalis ATCC 29212 after 24 hrs by microbroth dilution method; format: functional; conditions: ATCC 29212, 24 h; how it was run: as §1
Escherichia coli [13] = assay: Inhibition of Escherichia coli RNA topoisomerase 1 using circular RNA as substrate up to 50 uM after 1.5 hrs by SDS-PAGE analysis; how it was run: as §3
Escherichia coli [14] = assay: Inhibition of Escherichia coli RNA topoisomerase 1 using circular RNA as substrate up to 80 uM after 1.5 hrs by SDS-PAGE analysis
How it was run: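 E. coli topoisomerase I (10 nM) premixed in reaction buffer with inhibitor diluted in DMSO, then circular RNA substrate added; 1.5 h. DMSO-only control included. Final inhibitor 2.5 to 80 μM. Stopped with proteinase K/SDS/EDTA. Trefoil RNA knot product resolved from substrate on 15% TBE-urea gels and detected by autoradiography.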

Row | Structure (SMILES) | MIC (Citrobacter freundii) | MIC (Shigella flexneri) | MIC (Escherichia coli [1]) | MIC (Staphylococcus aureus [2]) | inhibition (Escherichia coli [3]) | inhibition (Escherichia coli [4]) | MIC (Staphylococcus aureus [5]) | MIC (Enterococcus faecium) | MIC [6] | MIC (Acinetobacter baumannii) | MIC (Klebsiella pneumoniae) | MIC (Enterobacter cloacae) | MIC (Pseudomonas aeruginosa) | ΔTm [7] | IC50 (DNA topoisomerase 1) | MIC (Staphylococcus aureus [8]) | MIC (Escherichia coli [11]) | Activity (DU-145) | MIC (Staphylococcus aureus [12]) | MIC (Enterococcus faecalis) | further results
1 | C#CCCCCCCCCCOc1ccc(-c2nc3ccc(-c4nc5ccc(N6CCN(C)CC6)cc5[nH]4)cc3[nH]2)cc1 | > 32 µg/mL | > 32 µg/mL | 16 µg/mL (≈ 27.8 µM) | > 32 µg/mL | Active | inactive | > 32 µg/mL | > 32 µg/mL | > 32 µg/mL | > 32 µg/mL | > 32 µg/mL | > 32 µg/mL | 16 µg/mL (≈ 27.8 µM) | – | – | – | – | – | – | – | IC50 (DU-145; Homo sapiens, DU-145, 48 h): > 10 µM
2 | C#CCOCCCCCCCCOc1ccc(-c2nc3ccc(-c4nc5ccc(N6CCN(C)CC6)cc5[nH]4)cc3[nH]2)cc1 | > 32 µg/mL | > 38 µg/mL | 16 to 32 µg/mL (≈ 27.1 to 54.2 µM) | > 32 µg/mL | Active | – | > 32 µg/mL | > 32 µg/mL | > 32 µg/mL | > 32 µg/mL | > 32 µg/mL | > 32 µg/mL | 16 to 32 µg/mL (≈ 27.1 to 54.2 µM) | 13.1 °C | > 50 µM | 16 to 32 µg/mL (≈ 27.1 to 54.2 µM) | 2 to 4 µg/mL (≈ 3.39 to 6.77 µM) | Toxic | > 32 µg/mL | 16 to 32 µg/mL (≈ 27.1 to 54.2 µM) | Activity [9]: Active; IC50 [10]: 2.8 µM
3 | C#CCCCCOc1ccc(-c2nc3ccc(-c4nc5ccc(N6CCN(C)CC6)cc5[nH]4)cc3[nH]2)cc1 | > 32 µg/mL | 8 µg/mL (≈ 15.9 µM) | 8 to 16 µg/mL (≈ 15.9 to 31.7 µM) | 4 µg/mL (≈ 7.93 µM) | – | inactive | 4 µg/mL (≈ 7.93 µM) | 1 to 2 µg/mL (≈ 1.98 to 3.96 µM) | 1 to 2 µg/mL (≈ 1.98 to 3.96 µM) | 16 µg/mL (≈ 31.7 µM) | > 32 µg/mL | > 32 µg/mL | 16 µg/mL (≈ 31.7 µM) | – | – | – | – | Toxic | – | – | inhibition (Escherichia coli [13]): inactive
4 | CCOc1ccc(-c2nc3cc(-c4nc5cc(N6CCN(C)CC6)ccc5[nH]4)ccc3[nH]2)cc1 | – | 1 to 2 µg/mL (≈ 2.21 to 4.42 µM) | 16 µg/mL (≈ 35.4 µM) | 1 µg/mL (≈ 2.21 µM) | – | – | 0.5 µg/mL (≈ 1.1 µM) | 0.3 µg/mL (≈ 0.663 µM) | 1 µg/mL (≈ 2.21 µM) | 8 µg/mL (≈ 17.7 µM) | – | 4 µg/mL (≈ 8.84 µM) | 16 µg/mL (≈ 35.4 µM) | – | – | 2 to 4 µg/mL (≈ 4.42 to 8.84 µM) | 16 µg/mL (≈ 35.4 µM) | – | 2 to 4 µg/mL (≈ 4.42 to 8.84 µM) | 16 to 32 µg/mL (≈ 35.4 to 70.7 µM) | inhibition (Escherichia coli [14]): inactive
5 | C#CCOCCCCCCOc1ccc(-c2nc3ccc(-c4nc5ccc(N6CCN(C)CC6)cc5[nH]4)cc3[nH]2)cc1 | > 32 µg/mL | > 32 µg/mL | 16 to 32 µg/mL (≈ 28.4 to 56.9 µM) | > 32 µg/mL | – | – | > 32 µg/mL | > 32 µg/mL | > 32 µg/mL | > 32 µg/mL | > 32 µg/mL | > 32 µg/mL | 16 to 32 µg/mL (≈ 28.4 to 56.9 µM) | 18.3 °C | > 50 µM | 16 to 32 µg/mL (≈ 28.4 to 56.9 µM) | 8 µg/mL (≈ 14.2 µM) | Toxic | 16 to 32 µg/mL (≈ 28.4 to 56.9 µM) | 16 to 32 µg/mL (≈ 28.4 to 56.9 µM) | inhibition (Escherichia coli [13]): inactive; Activity [9]: Active; IC50 [10]: 3.2 µM
